# Data reported in PMC10501872 (Acta Pharmaceutica Sinica. B, 2023).
# What was measured:
# C57Bl/6 mice [1] = assay: DSS-induced colitis; type: in vivo, mouse; conditions: for weight loss: oral administration, Day 8
# How it was run: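 Colitis was induced with 3.5% DSS in drinking water for 5 days (not in controls), followed by normal water. From Day 2, test compound (5 or 25 mg/kg), dexamethasone (25 mg/kg) or vehicle was given orally. Body weight was recorded daily and mice were killed on Day 8. Colon was lysed in RIPA with protease/phosphatase inhibitors by sonication at 4 °C and spun at 12,000×g for 30 min. IL-6 and TNF-α were measured by ELISA on BCA-equalised protein.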
# C57Bl/6 mice [2] = assay: Carrageenan-induced paw edema model; type: in vivo, mouse; conditions: at 4 h; for paw swelling (measured by volume): ip prior to carrageenan
# How it was run: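 Male C57Bl/6 mice (6–8 weeks) were randomised into four groups of six. Saline, indomethacin (10 mg/kg ip) or test compound (5 mg/kg ip) was given 1 h before 50 μL 1% carrageenan was injected into the right hind plantar paw. Paw volume was read by plethysmometer at baseline and at 1, 4, 8 and 24 h. At 4 h, paws were weighed and homogenised in 0.5% HTAB phosphate buffer (pH 6.0); supernatant triplicates were assayed with 3,3′-dimethoxybenzidine/1% H2O2 for MPO.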
# TLR2 [3] = target: T1, TLR2 (Homo sapiens, UniProt O60603); assay: QUANTI-blue SEAP assay, Pam3CSK4-stimulated HEK-Blue hTLR2 cells; type: cell-based
# How it was run: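 HEK-Blue hTLR2 cells (4 × 10^4 per well) were grown 24 h at 37 °C, 5% CO2 in DMEM with 10% FBS, then given fresh medium. Graded test compound and Pam3CSK4 (100 ng/mL) were added for 24 h. Supernatant was mixed 1:1 with QUANTI-Blue, shaken in the dark, and OD620 read at 15–30 min.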
# TLR2/6 = TLR2/6 (Homo sapiens, UniProt O60603); assay: SEAP signaling induced by Pam2CSK4 in HEK-Blue hTLR2 cells; type: cell-based; conditions: Pam2CSK4 100 ng/mL, 24 h
# HEK-Blue hTLR2 cells = assay: Cell toxicity assay; type: cell-based, human; conditions: 24 h, CCK-8
# How it was run: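 HEK-hTLR2 cells were seeded at 3 × 10^4 per well in DMEM with 10% FBS and left overnight at 37 °C. Graded concentrations of test compound were added for 24 h at 37 °C. CCK-8 was then added for 1–4 h at 37 °C and absorbance read at 450 nm.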
# Water solubility = type: physicochemical
# [4] = system: healthy human peripheral blood mononuclear cells (PBMCs); assay: Cytokines ELISA, Pam3CSK4-treated PBMCs; type: cell-based; conditions: 5 μmol/L, Pam3CSK4 100 ng/mL, 24 h
# How it was run: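 Human PBMCs were seeded at 0.5 × 10^6 per well in RPMI 1640 with 10% FBS. Test compound plus Pam3CSK4 (100 ng/mL) was added for 24 h at 37 °C, 5% CO2. Supernatants were stored at −80 °C, then assayed by sandwich ELISA with recombinant cytokine standards, in triplicate.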
# TLR4 [5] = assay: Cytokines ELISA, LPS-treated peritoneal macrophages and THP-1 cells; type: cell-based, human and murine; conditions: LPS 100 ng/mL, 24 h
# How it was run: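 Thioglycolate-elicited peritoneal macrophages from C57BL/6 mice were seeded at 0.5 × 10^6 per well in RPMI 1640 with 10% FBS. THP-1 cells (2.5 × 10^5 cells/mL) were differentiated with 100 nmol/L PMA for 24 h, washed and rested 24 h in fresh medium. Both cell types received LPS (100 ng/mL) plus graded test compound for 24 h at 37 °C. Supernatants were frozen at −80 °C and cytokines quantified by sandwich ELISA against recombinant standards, in triplicate.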
# [6] = system: primary murine peritoneal macrophages; assay: Nitric oxide; type: cell-based, mouse; conditions: 10 μmol/L; Pam3CSK4 100 ng/mL, IFN-γ 40 ng/mL
# How it was run: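 Thioglycolate-elicited peritoneal macrophages from 6–8-week C57BL/6 mice were seeded at 1 × 10^6 per well. Cells were exposed to IFN-γ (40 ng/mL) and Pam3CSK4 (100 ng/mL) with test compound for 48 h. Nitrite was read at 570 nm against a sodium nitrite standard curve.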
# TLR2 [7] = target: T1, TLR2; assay: Surface plasmon resonance, hTLR2; type: binding
# How it was run: (§1)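 For SPR chip coating, human TLR2 was expressed in insect H5 cells and diluted in PBS to 1 mg/mL. Commercial human TLR4 protein was diluted in PBS to 0.1 mg/mL.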
# TLR4 [8] = target: T2, TLR4 (Homo sapiens, UniProt O00206); assay: Surface plasmon resonance, hTLR4; type: binding; conditions: SPR
# How it was run: as §1
# Target sequence in this assay (O00206 24-631 limits assumed): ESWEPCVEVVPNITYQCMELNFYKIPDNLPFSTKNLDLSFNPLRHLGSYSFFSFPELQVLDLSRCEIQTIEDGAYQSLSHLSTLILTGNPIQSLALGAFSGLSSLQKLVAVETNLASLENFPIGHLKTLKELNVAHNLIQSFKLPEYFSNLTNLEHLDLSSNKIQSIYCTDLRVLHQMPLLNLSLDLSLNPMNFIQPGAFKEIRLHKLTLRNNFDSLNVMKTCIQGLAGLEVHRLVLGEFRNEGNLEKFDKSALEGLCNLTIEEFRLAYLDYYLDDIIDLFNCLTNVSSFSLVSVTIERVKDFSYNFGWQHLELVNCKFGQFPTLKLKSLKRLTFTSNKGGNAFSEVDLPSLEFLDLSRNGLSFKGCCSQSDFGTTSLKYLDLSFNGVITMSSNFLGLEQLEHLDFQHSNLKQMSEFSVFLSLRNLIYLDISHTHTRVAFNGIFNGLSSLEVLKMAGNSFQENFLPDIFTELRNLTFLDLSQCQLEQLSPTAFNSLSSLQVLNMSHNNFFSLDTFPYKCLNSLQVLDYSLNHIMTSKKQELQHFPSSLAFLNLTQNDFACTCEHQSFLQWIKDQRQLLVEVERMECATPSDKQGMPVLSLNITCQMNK
# TLR2 [9] = target: T1, TLR2; assay: Cellular thermal shift assay, TLR2; type: binding; conditions: 20 μmol/L, THP-1 cells, 45 to 53 °C, especially at 51 °C
# TLR4 [10] = target: T2, TLR4; assay: Cellular thermal shift assay, TLR4; type: binding; conditions: 20 μmol/L, THP-1 cells
# Target sequence in this assay (O00206 24-839): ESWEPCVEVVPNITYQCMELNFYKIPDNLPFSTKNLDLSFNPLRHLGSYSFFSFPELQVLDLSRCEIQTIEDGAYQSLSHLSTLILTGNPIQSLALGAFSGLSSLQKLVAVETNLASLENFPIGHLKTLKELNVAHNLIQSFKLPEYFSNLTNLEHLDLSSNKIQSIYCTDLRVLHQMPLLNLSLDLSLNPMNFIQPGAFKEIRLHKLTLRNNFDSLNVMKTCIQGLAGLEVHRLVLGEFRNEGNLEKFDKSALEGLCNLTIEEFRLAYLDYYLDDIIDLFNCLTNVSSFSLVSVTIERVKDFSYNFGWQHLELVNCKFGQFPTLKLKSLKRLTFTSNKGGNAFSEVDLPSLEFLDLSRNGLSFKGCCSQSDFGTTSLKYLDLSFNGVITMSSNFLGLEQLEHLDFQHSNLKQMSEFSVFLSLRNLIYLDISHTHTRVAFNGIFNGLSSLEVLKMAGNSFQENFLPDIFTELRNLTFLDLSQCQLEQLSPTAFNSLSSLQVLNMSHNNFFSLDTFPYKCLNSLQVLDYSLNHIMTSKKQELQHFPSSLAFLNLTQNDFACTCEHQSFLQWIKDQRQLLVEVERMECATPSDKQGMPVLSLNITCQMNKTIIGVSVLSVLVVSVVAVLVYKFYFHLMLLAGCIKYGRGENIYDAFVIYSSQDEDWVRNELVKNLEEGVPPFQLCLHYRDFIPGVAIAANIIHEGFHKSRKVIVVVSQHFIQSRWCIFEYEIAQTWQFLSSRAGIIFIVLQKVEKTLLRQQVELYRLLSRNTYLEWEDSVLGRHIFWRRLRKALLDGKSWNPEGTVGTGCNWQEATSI
# TLR2 [11] = target: T1, TLR2; assay: Competitive combination assay with Rhodamine-Pam3CSK4; type: cell-based; conditions: 1 μmol/L, Rhodamine-Pam3CSK4 800 ng/mL, 4 h
# How it was run: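 HEK-hTLR2 cells (3 × 10^4 per well) were seeded in DMEM with 10% FBS and left overnight. Medium was replaced with DMEM containing 800 ng/mL rhodamine-Pam3CSK4 and 1 μmol/L test compound for 4 h. After three PBS washes, nuclei were stained with DAPI for 5 min, cells were washed again and imaged by confocal microscopy.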
# [12] = system: mouse primary peritoneal macrophage; assay: Peritoneal macrophage phenotype assay; type: cell-based; conditions: 10 μmol/L
# How it was run: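 Peritoneal macrophages were plated at 1 × 10^6 per well in RPMI 1640 with 10% FBS and left overnight. Cells were treated for 24 h with medium, Pam3CSK4 (100 ng/mL) + IFN-γ (40 ng/mL), or LPS (100 ng/mL) + IFN-γ (40 ng/mL), each with test compound. Cells were trypsinised, stained 30 min for CD86 and CD11b, and analysed by flow cytometry.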
# mouse primary BMDCs = assay: BMDCs activation assay; type: cell-based; conditions: 10 μmol/L
# How it was run: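 BMDCs were generated from femur and tibia marrow of C57BL/6 mice and collected on day 7. They were seeded at 5 × 10^5 per well in RPMI 1640 with 10% FBS and left overnight. Cells then received Pam3CSK4 (300 ng/mL) or LPS (100 ng/mL) plus test compound for 24 h. Harvested cells were stained 30 min for CD86, CD80 and CD11c and read by flow cytometry.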
# C57Bl/6 mice [13] = assay: Cecum ligation and puncture sepsis model; type: in vivo, mouse; conditions: oral 5 and 25 mg/kg 1 h before CLP; serum and lung tissue, 8 h
# How it was run: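 Male C57Bl/6 mice aged 6–8 weeks were used for polymicrobial sepsis by CLP. Test compound was given orally 1 h before surgery; sham-operated mice received the same volume of saline. Serum and lung tissue were taken 8 h after surgery for ELISA.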
# [14] = Pharmacokinetics in rat plasma; type: in vivo; conditions: for AUC: rat plasma; for AUC / half-life: n = 5; for half-life: t1/2, rat plasma
# KM mice = assay: Toxicity studies in vivo; parameters: species or system mouse; conditions: 250 mg/kg oral on Day 1, 3 and 5; Day 7
# How it was run: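 Male and female KM mice (6–8 weeks) were split into control and treated groups of 10 (half male). Test compound was given orally on Days 1, 3 and 5; controls received the same volume of solvent. Body weight was recorded daily. On Day 7, mice were killed and tissues taken for H&E pathology.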
# T1 sequence (O60603 21-784): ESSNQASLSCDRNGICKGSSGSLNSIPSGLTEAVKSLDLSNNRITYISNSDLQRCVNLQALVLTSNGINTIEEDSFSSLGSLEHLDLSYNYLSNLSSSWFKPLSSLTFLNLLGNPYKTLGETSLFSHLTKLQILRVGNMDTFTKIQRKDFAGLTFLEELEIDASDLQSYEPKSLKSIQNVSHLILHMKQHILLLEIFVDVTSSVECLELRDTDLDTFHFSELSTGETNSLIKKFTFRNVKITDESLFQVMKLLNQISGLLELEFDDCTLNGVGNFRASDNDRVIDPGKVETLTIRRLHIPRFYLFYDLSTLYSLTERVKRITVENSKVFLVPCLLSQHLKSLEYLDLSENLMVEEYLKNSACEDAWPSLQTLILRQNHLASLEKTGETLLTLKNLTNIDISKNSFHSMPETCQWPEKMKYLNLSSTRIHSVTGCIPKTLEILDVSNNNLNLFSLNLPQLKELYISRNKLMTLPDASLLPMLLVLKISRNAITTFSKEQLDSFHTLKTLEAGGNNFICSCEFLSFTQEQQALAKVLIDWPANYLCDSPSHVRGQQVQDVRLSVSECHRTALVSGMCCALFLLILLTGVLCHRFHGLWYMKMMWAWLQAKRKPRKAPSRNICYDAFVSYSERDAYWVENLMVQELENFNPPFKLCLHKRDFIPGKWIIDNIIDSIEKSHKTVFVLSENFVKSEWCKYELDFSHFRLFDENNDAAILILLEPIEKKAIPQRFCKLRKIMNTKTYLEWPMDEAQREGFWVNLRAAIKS
# Sequence of TLR2/6 (O60603 21-784): as above
compound,measurement,setting,value
"C[C@@H]1C[C@H]2[C@@H]3CCC4=CC(=O)C=C[C@]4(C)[C@@]3(F)[C@@H](O)C[C@]2(C)[C@@]1(O)C(=O)CO [dexamethasone, reference compound]",weight loss,C57Bl/6 mice [1],reduced weight loss
"COc1ccc2c(c1)c(CC(=O)O)c(C)n2C(=O)c1ccc(Cl)cc1 [indomethacin, reference compound]",activity of local myeloperoxidase (MPO) in paw tissue,C57Bl/6 mice [2],reversed
same,paw swelling (measured by volume),C57Bl/6 mice [2],significantly reduced
COc1ccc2c(=O)oc3c(OC)cc(CC(O)CN(C)C)c4c(=O)oc1c2c34 (stereo not drawn) [SMU-Y6],IC50,TLR2 [3],0.11 ± 0.04 µM
same,improvement of activity compared with Taspine,TLR2 [3]; vs Taspine,10 fold
same,SEAP signaling induced by Pam2CSK4,TLR2/6,suppressed the SEAP signaling
same,cytotoxicity compared with Taspine,HEK-Blue hTLR2 cells,reduced toxicity
same,water solubility relative to Taspine,Water solubility; vs Taspine,20 times
same,release of IL-1β,[4],completely inhibited
same,release of TNF-α,[4],completely inhibited
same,"inhibitory activity with regards to TLR4 (TNF-α, IL-6)",TLR4 [5],little or even no inhibitory activity
same,production of NO induced by Pam3CSK4,[6],significantly reduced
same,Kd,TLR2 [7],0.18 µM
same,time to complete dissociation from TLR2 protein,TLR2 [7]; SPR,500 s
same,binding signal to recombinant hTLR4 protein,TLR4 [8],did not detect a binding signal
same,thermal stabilization of TLR2 protein,TLR2 [9],higher thermal stabilization
same,thermal stabilization of TLR4,TLR4 [10],failed to induce the thermal stabilization
same,fluorescence intensity of Rhodamine-Pam3CSK4,TLR2 [11],reduced the fluorescence intensity
same,polarization induced by LPS and IFN-γ,[12],no effect
same,LPS-induced activation of BMDCs,mouse primary BMDCs,failed to reverse
same,percentage of CD80+ CD86+ cells,"mouse primary BMDCs; Pam3CSK4, 16.6% without compound",8.1%
same,activity of local myeloperoxidase (MPO) in paw tissue,C57Bl/6 mice [2],reversed
same,paw swelling (measured by volume),C57Bl/6 mice [2],significantly reduced
same,weight loss,C57Bl/6 mice [1],reduced weight loss
same,IL-6 in local colonic tissue,"C57Bl/6 mice [1]; oral, 5 and 25 mg/kg",reduced the production
same,TNF-α in local colonic tissue,"C57Bl/6 mice [1]; oral, 5 and 25 mg/kg",reduced the production
same,production of IL-6 in sepsis,C57Bl/6 mice [13],significantly reduced the production
same,production of TNF-α in sepsis,C57Bl/6 mice [13],significantly reduced the production
same,Cmax,[14]; ip,208 ± 31.1 ng/mL
same,Tmax,[14]; ip,0.25 ± 0.01 h
same,AUC,"[14]; ip, AUC0‒t, intraperitoneal injection",1790 ± 410 ng·h/mL
same,AUC,"[14]; ip, AUC0‒∞, intraperitoneal injection",2160 ± 600 ng·h/mL
same,half-life,"[14]; ip, intraperitoneal injection",9.16 ± 1.11 h
same,Cmax,[14]; po,52.3 ± 5.83 ng/mL
same,Tmax,[14]; po,3 ± 1 h
same,AUC,"[14]; po, AUC0‒t, oral administration",619 ± 84.2 ng·h/mL
same,AUC,"[14]; po, AUC0‒∞, oral administration",844 ± 184 ng·h/mL
same,half-life,"[14]; po, oral administration",11.5 ± 2.7 h
same,immediate toxicity,KM mice,did not seem to exhibit immediate toxicity
same,"pathological analysis of heart, liver, spleen, lung and kidney",KM mice,no obvious organic damage
"COc1ccc2c(=O)oc3c(OC)cc(CCN(C)C)c4c(=O)oc1c2c34 [Taspine, reference compound]",water solubility,Water solubility,poor water solubility
"CCOC(=O)C1=CCCC[C@H]1S(=O)(=O)Nc1ccc(F)cc1Cl [TAK-242, reference compound]",binding signal to recombinant hTLR4 protein,TLR4 [8],exhibited the ability to bind
